B2AR ag: human beta-2 adrenergic receptor agonism by FAP; P07550; Am2.2-beta2AR cells, FAP receptor internalization, flow cytometry; response, % (concentration not given with the values); 0.43% of 340,000 active;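 active = response above a set limit, near 3 SD of response in nonfluorescent compounds, cut at about 42% in these data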
TAAR1 agonist: human TAAR1 agonism. 0.99% of 360,000 active. AID 624467. Q96RJ0. activation, % at 3 µM. CHO RD-HGA16 TAAR1, Fluo-8 calcium fluorescence; vehicle wells 0%, saturating PEA agonist 100%;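 active = activation above the mean activation of all test compounds in the run plus 3 SD, cut at about 38% in these data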
Target sequence (Q96RJ0 whole entry, looked up): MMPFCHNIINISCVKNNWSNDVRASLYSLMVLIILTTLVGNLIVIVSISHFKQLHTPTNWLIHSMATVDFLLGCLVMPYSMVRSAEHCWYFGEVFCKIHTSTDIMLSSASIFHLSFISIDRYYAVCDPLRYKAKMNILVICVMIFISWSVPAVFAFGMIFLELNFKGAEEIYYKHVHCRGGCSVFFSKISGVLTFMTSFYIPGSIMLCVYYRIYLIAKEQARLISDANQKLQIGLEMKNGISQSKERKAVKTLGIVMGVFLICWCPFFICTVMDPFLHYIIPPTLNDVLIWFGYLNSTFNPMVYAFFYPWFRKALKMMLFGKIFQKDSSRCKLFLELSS
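Repeats: no replicates (n 1) | Material: CHO-derived RD-HGA16 cells with stable Gα16 and human TAAR1 | Technique: Kinetic Fluo-8 calcium fluorescence | Schedule: 17-24 h seeding, 75 min 37 °C dye, 30 min RT | Evaluation: % activation from peak over basal fluorescence ratio, DMSO-to-PEA scaled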
TAAR1 antag: antagonists of human TAAR1; Q96RJ0; CHO RD-HGA16 TAAR1, Fluo-8 calcium fluorescence, antagonist; inhibition, % at 3 µM; 1.5% of 360,000 active;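 active = inhibition above a per-plate cutoff, the mean inhibition of test compounds on that plate plus 3 SD, cut at about 49% in these data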
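Test system: hTAAR1-expressing CHO RD-HGA16 cells, Gα16-coupled; Probe or stimulus: EC80 β-phenethylamine stimulus; Compound dosing: single nominal final test compound concentration of 3 µM; Timing: 140 s kinetic read after compound, 140 s after agonist; Signal: Fluo-8 calcium-sensitive fluorescence; Measure: % inhibition of agonist calcium response; Controls: DMSO and EC80 PEA controls.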
MC4R antagonist: human MC4R antagonism in cAMP assay | 0.48% of 360,000 active | MC4R-expressing cells, MTII-stimulated cAMP, LANCE TR-FRET | inhibition, % at 6.5 µM | AID 540295;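 active = inhibition above its plate's cutoff, the mean of tested wells on that plate plus 3 SD, cut at about 29% in these data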
Target sequence (P32245 whole entry, looked up): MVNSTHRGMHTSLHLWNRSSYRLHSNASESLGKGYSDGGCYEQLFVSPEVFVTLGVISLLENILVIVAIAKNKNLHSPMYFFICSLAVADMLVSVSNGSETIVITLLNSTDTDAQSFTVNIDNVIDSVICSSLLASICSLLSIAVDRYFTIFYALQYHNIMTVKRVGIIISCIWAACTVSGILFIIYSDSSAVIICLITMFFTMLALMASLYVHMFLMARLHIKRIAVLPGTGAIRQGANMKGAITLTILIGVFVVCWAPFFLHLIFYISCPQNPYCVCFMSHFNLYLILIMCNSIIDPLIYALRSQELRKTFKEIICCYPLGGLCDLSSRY
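Assay system: human MC4R-expressing U2OS cells; reagent: Melanotan II stimulation of cells; dosing: 6.5 µM single dose; timing: compound 30 min, challenge 1 h, detection 1 h; signal: TR-FRET cAMP assay; replicates: one well per compound, no replicates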
MC4R barr agon: human MC4R agonism via beta-arrestin; 0.98% of 360,000 active; P32245; U2OS MC4R beta-arrestin complementation, luminescence; percent of melanotan II response, DMSO zero; activation, % at 8.9 µM;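 active = activation above a per-plate cutoff, the mean activation of sample wells on that plate plus 3 SD, cut at about 8% in these data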
m5-HT2A agonist: mouse HTR2A agonism via beta-arrestin recruitment; P35363; CHO-K1 mHTR2A beta-arrestin complementation, luminescence; percent of 30 µM serotonin response; activation, % at 7.6 µM; 0.66% of 360,000 active; AID 624169;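 active = activation above a run cutoff, the mean activation of all tested compounds plus 3 SD, cut at about 14% in these data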
MC4R barr ag: human MC4R beta-arrestin agonism confirmation; shares compounds with MC4R barr agon; U2OS MC4R beta-arrestin recruitment, luminescence; scaled DMSO 0%, Melanotan II 100%; activation, % at 8.9 µM; 31% of 2,400 active; AID 602192;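 active = mean activation across replicates above the hit cutoff set in the earlier primary screen, cut at about 8% in these data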
MOR-DOR barr ag: OPRM1-OPRD1 heterodimer agonism counter-screen; shares compounds with MC4R barr agon; 5.8% of 2,400 active; U2OS PathHunter beta-arrestin, beta-gal luminescence; percent of deltorphin B response, DMSO zero; AID 602194; activation, % at 9.2 µM;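 active = mean activation across replicates exceeds the hit threshold derived in the earlier primary screen, cut at about 18% in these data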
Large screens that a line does not name were inactive (follow-up assays come after a bar, where shown). Sampled rows, rich in hits. Any-hit rate of the full collection: about 4.3%.

CCN(CC)S(=O)(=O)c1ccc(-c2nnc(SCC(=O)Nc3ccc4c(c3)OCO4)o2)cc1	MC4R barr agon 10.0 | MC4R barr ag inactive | MOR-DOR barr ag inactive
COc1cc(NS(=O)(=O)c2ccc(NC(=S)NC(=O)c3sc4ccccc4c3Cl)cc2)ncn1	MC4R barr agon 15 | MC4R barr ag 19 | MOR-DOR barr ag inactive
O=C(NCC1CCCO1)C1CCN(S(=O)(=O)c2ccc(Br)cc2)CC1 (centres undefined)	none
COc1ccc(C(=O)Nc2cccc(-c3cc4ccccc4oc3=O)c2)cc1[N+](=O)[O-]	MC4R barr agon 13.4 | MC4R barr ag inactive | MOR-DOR barr ag inactive
COc1cccc(/C=N/NC(=O)C(=O)Nc2ccccc2OC(F)(F)C(F)F)c1	MC4R barr agon 16 | MC4R barr ag inactive | MOR-DOR barr ag inactive
COc1ccc(/C=N/n2c(C)nc3ccccc3c2=O)cc1	none
NC(Cc1ccc(F)cc1)c1csc(Nc2ccc(C(=O)c3ccccc3)cc2)n1 (centres undefined)	TAAR1 agonist 51.7, TAAR1 antag 53.0, MC4R barr agon 13.2 (no result: B2AR ag) | MC4R barr ag 19.3 | MOR-DOR barr ag 24.3
CCCCCCCCNC(=O)c1cccnc1SCC(=O)Nc1ccc(OC)cc1OC	MC4R barr agon 11 | MC4R barr ag 18 | MOR-DOR barr ag 29
O=C1NC[C@H](CCCCN2CCN(CCC3CCCCC3)C(=O)C2=O)N(CCC2CCCCC2)C1=O	none (no result: B2AR ag, MC4R antagonist, MC4R barr agon)
COc1ccc(C[C@H]2CN3C(=NC[C@H]3Cc3ccccc3)N2CCNC(=O)c2ccc(C)c(Br)c2)cc1	MC4R barr agon 16.0 (no result: TAAR1 agonist, TAAR1 antag) | MC4R barr ag 22.2 | MOR-DOR barr ag 26.9
CCOc1ccc(N)c(SSc2cc(OCC)ccc2N)c1	MC4R barr agon 10.8 | MC4R barr ag inactive | MOR-DOR barr ag inactive
Cc1cc2oc(C(=O)Nc3ccc(S(=O)(=O)Nc4nccs4)cc3)cc(=O)c2cc1Cl	MC4R barr agon 9.7 | MC4R barr ag inactive | MOR-DOR barr ag inactive
NC(CO)c1csc(Nc2ccc(C(F)(F)F)cn2)n1 (centres undefined)	none (no result: B2AR ag)
CCOC(=O)c1c(N)c2cc([N+](=O)[O-])ccc2n1C	MC4R barr agon 15.7 | MC4R barr ag inactive | MOR-DOR barr ag inactive
O=[N+]([O-])c1ccc(N=Nc2c(O)[nH]c3ccc(F)cc23)cc1	MC4R barr agon 18 | MC4R barr ag 10 | MOR-DOR barr ag inactive
COc1ccc(OC)c(NC(=O)Nc2nc(C(N)CCc3ccccc3)cs2)c1 (centres undefined)	MC4R barr agon 11.2 (no result: B2AR ag) | MC4R barr ag 36.5 | MOR-DOR barr ag 20.3
O=C(O)c1cccc(-n2cccc2/C=C2/NC(=O)N(c3cccc(Cl)c3)C2=O)c1	none
COc1ccc(-c2cc(NC=O)c3ncc(-c4cnn(C)c4)n3c2)cc1	MC4R barr agon 14 (no result: B2AR ag) | MC4R barr ag 9.6 | MOR-DOR barr ag inactive
N#Cc1nc(-c2ccc(OCc3ccc(Cl)cc3)cc2)oc1NCc1cccnc1	MC4R barr agon 14.6 | MC4R barr ag inactive | MOR-DOR barr ag inactive
CC(C)c1c(C(=O)N/N=C/c2ccc(OCc3ccc(F)cc3)cc2)nnn1-c1nonc1N	none
COc1cc2cc(C(=O)N(C)Cc3ccccc3)[nH]c2cc1OC	none
Cc1cccc(OCC(=O)NNC(=O)Nc2cccc(Cl)c2)c1C	MC4R barr agon 10.3 | MC4R barr ag inactive | MOR-DOR barr ag inactive
CCOc1ccc(/C=N/NC(=O)c2cc3c(OC)cccc3[nH]2)cc1	MC4R barr agon 11 | MC4R barr ag inactive | MOR-DOR barr ag 18
O=[N+]([O-])c1cccc(N/N=C/c2cc([N+](=O)[O-])ccc2O)c1	MC4R barr agon 10.6 | MC4R barr ag inactive | MOR-DOR barr ag inactive
Cc1nc2cc(-c3ccc(Cl)cc3)nn2c(C)c1CCC(=O)NC(C)c1ccc2c(c1)OCCO2 (centres undefined)	none
CC(=O)Nc1ccccc1NC(=O)c1cccc2ccccc12	none
NC(=S)N=Nc1c(O)n(Cc2ccc(Br)cc2)c2ccccc12	none
COc1ccccc1N1CCN(Cc2cc3c(cc2O)OCO3)CC1	none
CCOC(=O)C1=C(c2ccccc2)NC(N)=NC1c1ccc(OCc2ccc(C(=O)OC)cc2)cc1 (centres undefined)	MC4R barr agon 14.3 | MC4R barr ag inactive | MOR-DOR barr ag inactive
COc1ccc(N(CC(=O)N/N=C/c2ccco2)S(=O)(=O)c2ccccc2)cc1Cl	none
COc1cc2ccccc2cc1C(=O)OCc1nc2ccsc2c(=O)[nH]1	MC4R barr agon 15.1 | MC4R barr ag inactive | MOR-DOR barr ag inactive
COC(=O)C1Cc2c([nH]c3ccccc23)C2CCC(=O)N12 (centres undefined)	none (no result: B2AR ag)
O=C(c1ccncc1)N1CCN(c2cc(-c3ccccc3)nc3cc(-c4cccc(Cl)c4)nn23)CC1	none (no result: B2AR ag)
Cc1occc1-c1nnc(SCC(=O)Nc2nc(-c3ccccc3)cs2)o1	MC4R barr agon 24 | MC4R barr ag inactive | MOR-DOR barr ag inactive
CCC(=O)N1CCC2(CC1)Oc1ccc(F)cc1C(=O)C21CC(c2ccccc2)=NO1 (centres undefined)	none
NC(=O)c1cc2cc(Cc3ccccc3Cl)ccc2oc1=O	MC4R barr agon 11 | MC4R barr ag inactive | MOR-DOR barr ag inactive
Cc1cn(CC(=O)NCC2CCCO2)c(=O)[nH]c1=O (centres undefined)	none
O=c1oc2ccccc2cc1-c1cn2ccccc2n1	MC4R barr agon 11.1 | MC4R barr ag inactive | MOR-DOR barr ag inactive
O=C(O)COc1ccccc1/C=N/NC(=O)CN1CCN(S(=O)(=O)c2ccc(Br)cc2)CC1	none
CC(C)Cc1ccc(-c2cc3nc(NCCOc4ccccc4)ccn3n2)cc1	none (no result: B2AR ag)
COc1cccc(CN(C)C(=O)[C@@H](Cc2ccccc2)NC(=O)[C@H]2O[C@@H](n3ccc(=O)[nH]c3=O)[C@H](O)[C@@H]2O)c1	none (no result: B2AR ag, MC4R antagonist, MC4R barr agon, m5-HT2A agonist)
Cc1c(P(=S)(c2ccccc2)c2ccccc2)[n+]2ccccc2n1C/C=C/c1ccccc1	MC4R barr agon 15.2 (no result: B2AR ag) | MC4R barr ag inactive | MOR-DOR barr ag 36.5
C[C@H](NC(=O)c1nc[nH]c1C(=O)NCC(=O)OCc1ccccc1)C(=O)OC(C)(C)C	none
COc1cc(OC)nc(Nc2nc(C(N)Cc3ccc(Cl)cc3)cs2)n1 (centres undefined)	TAAR1 agonist 46.8, MC4R barr agon 21.2 (no result: B2AR ag) | MC4R barr ag inactive | MOR-DOR barr ag inactive
CC(=O)c1c(C)nc2ccc(Br)cc2c1-c1ccccc1	none
c1ccc(OCCCn2nnc(-c3ccc(N4CCOCC4)cc3)n2)cc1	MC4R barr agon 17 | MC4R barr ag inactive | MOR-DOR barr ag inactive
CC(=O)Nc1cc2c3c(c1)CC(=O)N3CCC2	none

Screening results (PubChem BioAssay)
